Source: ChEMBL document CHEMBL1140915, “Second-generation highly potent and selective inhibitors of the hepatitis C virus NS3 serine protease” (J Med Chem, 2009)

What was measured:
[1] = tested on: Hepatitis C virus; assay: Antiviral activity against HCV assessed as inhibition of virus replication by cell based assay in absence of human serum; type: functional, Hepacivirus hominis
Method in brief: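 Replicon-based cellular assay run without human serum. EC90 is the concentration that inhibits replicon replication by 90%. Compounds were tested as rapidly equilibrating P1 diastereomer mixtures.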

[2] = Inhibition of HCV NS3 protease in absence of human serum; design: species or system Hepacivirus hominis
Method in brief: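 Continuous enzymatic assay using NS4A-tethered single-chain HCV NS3 serine protease, without human serum. Ki* is the equilibrium constant, which includes the reversible covalent ketone–serine bond. Compounds were tested as P1 diastereomer mixtures (2:1 to 1:2) that equilibrate rapidly under assay conditions.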

[3] = Selectivity for HCV NS3 protease over human neutrophil elastase
Method in brief: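 Compounds were also assayed against human neutrophil elastase. Selectivity is expressed as the HNE/HCV ratio of the two enzyme potencies.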

[4] = AUC in rat at 10 mg/kg, po administered with 20% HPBCD; type: ADME, organism-based; design: dose 10 mg/kg, route oral; details: plasma

SMILES | EC90 [1] | Ki [2] | Ratio [3] | AUC [4]
C=CCNC(=O)C(=O)C(CC1CCC1)NC(=O)[C@@H]1[C@@H]2[C@H](CN1C(=O)[C@@H](NC(=O)N[C@@H](CN1C(=O)CC(C)(C)CC1=O)C(C)(C)C)C(C)(C)C)C2(C)C (stereo partly drawn) | 40 nM | 7 nM | 6400 | –
CCCCC(NC(=O)[C@@H]1[C@@H]2[C@H](CN1C(=O)[C@@H](NC(=O)N[C@@H](CN1C(=O)CC(C)(C)CC1=O)C(C)(C)C)C(C)(C)C)C2(C)C)C(=O)C(=O)NC1CC1 (stereo partly drawn) | 30 nM | 5 nM | 6100 | –
C=CCNC(=O)C(=O)C(CCCC)NC(=O)[C@@H]1[C@@H]2[C@H](CN1C(=O)[C@@H](NC(=O)N[C@@H](CN1C(=O)CCCC1=O)C(C)(C)C)C(C)(C)C)C2(C)C (stereo partly drawn) | 150 nM | 8 nM | 69000 | 0.44 µM·h
C=CCNC(=O)C(=O)C(CCCC)NC(=O)[C@@H]1[C@@H]2[C@H](CN1C(=O)[C@@H](NC(=O)N[C@@H](CN1C(=O)C3CC3C1=O)C(C)(C)C)C(C)(C)C)C2(C)C (stereo partly drawn) | 70 nM | 5 nM | 9500 | –
CCCCC(NC(=O)[C@@H]1[C@@H]2[C@H](CN1C(=O)[C@@H](NC(=O)N[C@@H](CN1C(=O)CC(C)(C)CC1=O)C(C)(C)C)C(C)(C)C)C2(C)C)C(=O)C(=O)NCc1ccccc1 (stereo partly drawn) | 40 nM | 14 nM | 1100 | –
C=CCNC(=O)C(=O)C(CCCC)NC(=O)[C@@H]1[C@@H]2[C@H](CN1C(=O)[C@@H](NC(=O)N[C@@H](CN1C(=O)c3ccccc3C1=O)C(C)(C)C)C(C)(C)C)C2(C)C (stereo partly drawn) | 750 nM | 30 nM | 500 | –
C=CCNC(=O)C(=O)C(CCCC)NC(=O)[C@@H]1[C@@H]2[C@H](CN1C(=O)[C@@H](NC(=O)N[C@@H](CN1C(=O)CN(C)C1=O)C(C)(C)C)C(C)(C)C)C2(C)C (stereo partly drawn) | 250 nM | 19 nM | 1200 | –
C=CCNC(=O)C(=O)C(CCCC)NC(=O)[C@@H]1[C@@H]2[C@H](CN1C(=O)[C@@H](NC(=O)N[C@@H](CN1C(=O)NC(C)(C)C1=O)C(C)(C)C)C(C)(C)C)C2(C)C (stereo partly drawn) | 250 nM | 11 nM | 2500 | –
CCCCC(NC(=O)[C@@H]1[C@@H]2[C@H](CN1C(=O)[C@@H](NC(=O)N[C@@H](CN1C(=O)CC(C)(C)CC1=O)C(C)(C)C)C(C)(C)C)C2(C)C)C(=O)C(=O)NCc1ccccn1 (stereo partly drawn) | 80 nM | 22 nM | 2500 | –
C=CCNC(=O)C(=O)C(CCCC)NC(=O)[C@@H]1[C@@H]2[C@H](CN1C(=O)[C@@H](NC(=O)N[C@@H](CN1C(=O)CCC(C)(C)C1=O)C(C)(C)C)C(C)(C)C)C2(C)C (stereo partly drawn) | 35 nM | 7 nM | 3100 | –
C=CCNC(=O)C(=O)C(CCCC)NC(=O)[C@@H]1[C@@H]2[C@H](CN1C(=O)C(NC(=O)NC(CN1C(=O)CC(C)(C)CC1=O)C(C)(C)C)C1Cc3ccccc3C1)C2(C)C (single isomer, unassigned) | 100 nM | 4 nM | 1800 | –
C#CCCC(NC(=O)[C@@H]1[C@@H]2[C@H](CN1C(=O)[C@@H](NC(=O)NC(CN1C(=O)CC(C)(C)CC1=O)C(C)(C)C)C(C)(C)C)C2(C)C)C(=O)C(=O)NCC=C (single isomer, unassigned) | 40 nM | 2 nM | 230 | –
C=CCNC(=O)C(=O)C(CCCC)NC(=O)[C@@H]1[C@@H]2[C@H](CN1C(=O)[C@@H](NC(=O)NC(CN1C(=O)CCNC1=O)C(C)(C)C)C(C)(C)C)C2(C)C (single isomer, unassigned) | 150 nM | 4 nM | 4300 | –
CCCCC(NC(=O)[C@@H]1[C@@H]2[C@H](CN1C(=O)[C@@H](NC(=O)NC(CN1C(=O)CC(C)(C)CC1=O)C(C)(C)C)C(C)(C)C)C2(C)C)C(=O)C(=O)NCc1cccs1 (single isomer, unassigned) | 100 nM | 12 nM | 900 | –
C=CCNC(=O)C(=O)C(CCCC)NC(=O)[C@@H]1[C@@H]2[C@H](CN1C(=O)[C@@H](NC(=O)NC(CN1C(=O)COCC1=O)C(C)(C)C)C(C)(C)C)C2(C)C (single isomer, unassigned) | 500 nM | 8 nM | 7200 | –
C=CCNC(=O)C(=O)C(CCCC)NC(=O)[C@@H]1[C@@H]2[C@H](CN1C(=O)[C@@H](NC(=O)NC(CN1C(=O)N(C)C(C)(C)C1=O)C(C)(C)C)C(C)(C)C)C2(C)C (single isomer, unassigned) | 60 nM | 8 nM | 1600 | –
C=CCNC(=O)C(=O)C(CCCC)NC(=O)[C@@H]1[C@@H]2[C@H](CN1C(=O)[C@@H](NC(=O)NC(CN1C(=O)CC(C)(C)CC1=O)C(C)(C)C)C(C)(C)C)C2(C)C (single isomer, unassigned) | 40 nM | 4 nM | 9300 | 1.58 µM·h
C=CCNC(=O)C(=O)C(CCCC)NC(=O)[C@@H]1[C@@H]2[C@H](CN1C(=O)[C@@H](NC(=O)NC(CN1C(=O)CNC1=O)C(C)(C)C)C(C)(C)C)C2(C)C (single isomer, unassigned) | 1000 nM | 8 nM | 1200 | –
C=CCNC(=O)C(=O)C(CCCC)NC(=O)[C@@H]1[C@@H]2[C@H](CN1C(=O)[C@@H](NC(=O)NC(CN1C(=O)CC3(CCCC3)CC1=O)C(C)(C)C)C(C)(C)C)C2(C)C (single isomer, unassigned) | 200 nM | 6 nM | 3800 | –
CCCCC(NC(=O)[C@@H]1[C@@H]2[C@H](CN1C(=O)[C@@H](NC(=O)NC(CN1C(=O)CC(C)(C)CC1=O)C(C)(C)C)C(C)(C)C)C2(C)C)C(=O)C(=O)NCCC (single isomer, unassigned) | 80 nM | 21 nM | 910 | –
C=CCNC(=O)C(=O)C(CCCC)NC(=O)[C@@H]1[C@@H]2[C@H](CN1C(=O)[C@@H](NC(=O)NC(CN1C(=O)CCN(C)C1=O)C(C)(C)C)C(C)(C)C)C2(C)C (single isomer, unassigned) | 60 nM | 7 nM | 1400 | –
C=CCNC(=O)C(=O)C(CCCC)NC(=O)[C@@H]1[C@@H]2[C@H](CN1C(=O)[C@@H](NC(=O)NC(CN1C(=O)CN(C)CC1=O)C(C)(C)C)C(C)(C)C)C2(C)C (single isomer, unassigned) | 40 nM | 6 nM | 9500 | 0.36 µM·h
CCCCC(NC(=O)[C@@H]1[C@@H]2[C@H](CN1C(=O)[C@@H](NC(=O)NC(CN1C(=O)CC(C)(C)CC1=O)C(C)(C)C)C(C)(C)C)C2(C)C)C(=O)C(=O)NCC (single isomer, unassigned) | 70 nM | 13 nM | 8200 | –
C=CCNC(=O)C(=O)C(CCCC)NC(=O)[C@@H]1[C@@H]2[C@H](CN1C(=O)C(NC(=O)NC(CN1C(=O)CC(C)(C)CC1=O)C(C)(C)C)C1(C)Cc3ccccc3C1)C2(C)C (single isomer, unassigned) | 80 nM | 32 nM | 220 | –
C=CCNC(=O)C(=O)C(CCCC)NC(=O)[C@@H]1[C@@H]2[C@H](CN1C(=O)C(NC(=O)NC(CN1C(=O)CC(C)(C)CC1=O)C(C)(C)C)C1(C)CCCCC1)C2(C)C (single isomer, unassigned) | 45 nM | 4 nM | 1000 | –
C=CCNC(=O)C(=O)C(CCCC)NC(=O)[C@@H]1[C@@H]2[C@H](CN1C(=O)[C@@H](NC(=O)NC(CN1C(=O)CN(c3ccccc3)CC1=O)C(C)(C)C)C(C)(C)C)C2(C)C (single isomer, unassigned) | 100 nM | 12 nM | 90 | –
C=CCNC(=O)C(=O)C(CCCC)NC(=O)[C@@H]1[C@@H]2[C@H](CN1C(=O)[C@@H](NC(=O)NC(CN1C(=O)CC(C)(CC)CC1=O)C(C)(C)C)C(C)(C)C)C2(C)C (single isomer, unassigned) | 40 nM | 8 nM | 2500 | –
C=CCNC(=O)C(=O)C(CCC)NC(=O)[C@@H]1[C@@H]2[C@H](CN1C(=O)[C@@H](NC(=O)NC(CN1C(=O)CC(C)(C)CC1=O)C(C)(C)C)C(C)(C)C)C2(C)C (single isomer, unassigned) | 40 nM | 4 nM | 1600 | –
C=CCNC(=O)C(=O)C(CCCC)NC(=O)[C@@H]1[C@@H]2[C@H](CN1C(=O)[C@@H](NC(=O)NC(CN1C(=O)CCC1=O)C(C)(C)C)C(C)(C)C)C2(C)C (single isomer, unassigned) | 230 nM | 13 nM | 2000 | –
C=CCNC(=O)C(=O)C(CCCC)NC(=O)[C@@H]1[C@@H]2[C@H](CN1C(=O)[C@@H](NC(=O)NC(CN1C(=O)C3CCC(C3)C1=O)C(C)(C)C)C(C)(C)C)C2(C)C (single isomer, unassigned) | 60 nM | 6 nM | 7000 | –
